Data from PubChem BioAssay AID463169 (The Scripps Research Institute Molecular Screening Center, 2010).

Target: Wee1-like protein kinase (Homo sapiens) (UniProt P30291)
Test: Wee1 degradation inhibitors in HeLa reporter cells – cell-based, Wee1-luciferase fusion, luminescence, powder samples, late-stage follow-up (AID 463169)
Conditions: luminescence stabilization, at 0.1 µM, hits give high values
Procedure, shortened: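 test system = HeLa cells expressing Wee1-luciferase fusion | schedule = transfection 48 h before assay, compound exposure 20 h at 37 °C | signal = luciferase luminescence | measure = average fold change in luminescence relative to DMSO-treated cells | repeats = four replicates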

Chain of Wee1-like protein kinase (Homo sapiens) (P30291 whole entry K328M, the tested form may be a part): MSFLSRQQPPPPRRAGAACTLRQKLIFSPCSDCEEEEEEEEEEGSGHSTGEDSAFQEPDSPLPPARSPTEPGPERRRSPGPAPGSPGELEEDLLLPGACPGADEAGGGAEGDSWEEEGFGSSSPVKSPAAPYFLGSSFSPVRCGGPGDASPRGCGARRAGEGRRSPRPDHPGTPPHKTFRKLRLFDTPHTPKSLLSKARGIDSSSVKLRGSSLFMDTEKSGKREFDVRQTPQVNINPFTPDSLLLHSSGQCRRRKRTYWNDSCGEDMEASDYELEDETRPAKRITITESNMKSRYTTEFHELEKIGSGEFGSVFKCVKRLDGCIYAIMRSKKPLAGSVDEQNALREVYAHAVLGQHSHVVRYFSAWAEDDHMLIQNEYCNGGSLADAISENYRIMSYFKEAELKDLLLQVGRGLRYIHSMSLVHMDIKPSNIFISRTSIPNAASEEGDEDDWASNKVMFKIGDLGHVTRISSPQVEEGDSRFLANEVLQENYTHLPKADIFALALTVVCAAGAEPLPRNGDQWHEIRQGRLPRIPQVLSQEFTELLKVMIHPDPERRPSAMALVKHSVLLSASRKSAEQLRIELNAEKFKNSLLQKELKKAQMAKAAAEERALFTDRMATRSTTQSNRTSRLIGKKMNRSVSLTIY

Row | Compound | fold change
1 | c1ccc2[nH]c(CNc3nc(N4CCOCC4)nc4c3ncn4-c3ccsc3)nc2c1 | 12.9
2 | O=[N+]([O-])c1cccc2[nH]c(CNc3nc(N4CCOCC4)nc4c3ncn4-c3ccsc3)nc12 | 23.3
